For orientation: EC50 means the concentration that produces a half-maximal response. As usually defined, the CC50 is the concentration giving 50% cytotoxicity.

Drawing on ChEMBL document CHEMBL4316590, “Discovery and synthesis of novel beesioside I derivatives with potent anti-HIV activity” (Eur J Med Chem, 2019), this text covers EC50, CC50 and selectivity ratio for 27 molecules.

Data set [1] has as its system Human immunodeficiency virus 1. Nature of the data set: Antiviral activity against HIV1 NL4-3 infected in human MT4 cells by luciferase reporter gene assay. Format: functional, organism-based. In short, it runs like this: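 HIV-1 NL4-3 Nanoluc-sec reporter virus (secreted NanoLuc insert) infecting MT4 cells, multicycle replication format, compounds at various concentrations; replication read as NanoLuc luciferase activity (Nano-Glo).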
A general note: Reporter assays use an easily measured gene product as a stand-in for the process of interest.

The next data set has as its system MT4. Nature of the data set: Cytotoxicity against human MT4 cells assessed as reduction in cell viability after 3 days by CellTiter-Glo luminescent assay. Format: cell-based. The conditions noted are these: mt4, 72 h. For orientation: ATP-based viability assays read luminescence as a measure of living cells.
Data set [2] is described as follows: Therapeutic index, ratio of CC50 for human MT4 cells to EC50 for HIV1 NL4-3 infected in human MT4 cells. Type of data set: toxicity, cell-based. The conditions noted are these: read-out: Ratio CC50/EC50. In outline: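 TI calculated as CC50 (CellTiter-Glo, MT4 cells, 3 days) divided by EC50 (HIV-1 NL4-3 Nanoluc-sec multicycle replication in MT4 cells, luciferase read-out); CC50/EC50 below 5 taken as no selective anti-HIV activity.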

[3] abbreviates: Human immunodeficiency virus 1, NL4-3, MT4, read-out: EC50.

As to `CC(=O)O[C@H]1[C@@H](OC(C)=O)[C@@]2(C)[C@@H]3CC[C@H]4C(C)(C)[C@@H](OC(C)=O)CC[C@@]45C[C@@]35CC[C@@]23CO[C@@]2(C(C)(C)O)CC[C@](C)(O2)[C@@H]13`, the EC50 in data set [1] (setting [3]) was determined as 2.44 µM. The CC50 in the data set with MT4 is greater than 40 µM.
For the molecule `CC(=O)O[C@H]1[C@@H](O)[C@@]2(C)[C@@H]3[C@@H](O)C[C@H]4C(C)(C)[C@@H](O[C@@H]5OC[C@@H](O)[C@H](O)[C@H]5O)CC[C@@]45C[C@@]35CC[C@@]23CO[C@@]2(C(C)(C)O)CC[C@](C)(O2)[C@@H]13`, in data set [1], the EC50 result is recorded as “Not Active”. In addition, the selectivity ratio in data set [2] was less than 5. Moreover, the half-maximal cytotoxic concentration (CC50) in the data set with MT4 is greater than 40 µM.
Take `CC(=O)O[C@H]1[C@@H](OC(C)=O)[C@@]2(C)[C@@H]3CC[C@H]4C(C)(C)[C@@H](OC(=O)CC(C)(C)C(=O)O)CC[C@@]45C[C@@]35CC[C@@]23CO[C@@]2(C(C)(C)O)CC[C@](C)(O2)[C@@H]13`: the EC50 in data set [1] (setting [3]) worked out at 0.025 µM. Besides, the selectivity ratio in data set [2] is greater than 800. The CC50 in the data set with MT4 was greater than 20 µM.
As for `CC(=O)O[C@H]1[C@H](O)[C@@]2(C)[C@@H]3CC[C@H]4C(C)(C)[C@@H](O[C@@H]5OC[C@@H](O)[C@H](O)[C@H]5O)CC[C@@]45C[C@@]35CC[C@@]23CO[C@@](C)(CCC(=O)C(C)(C)O)[C@@H]13`, the EC50 in data set [1] (setting [3]) was greater than 10 µM. Further, the selectivity ratio in data set [2] is less than 5. In addition, in the data set with MT4, the 50% cytotoxic concentration (CC50) was greater than 40 µM.
With `CC(=O)O[C@H]1[C@H](O)[C@H]([C@]2(C)CC[C@@H](C(C)(C)O)O2)[C@@]2(C)CC[C@@]34C[C@@]35CC[C@H](O[C@@H]3OC[C@@H](O)[C@H](O)[C@H]3O)C(C)(C)[C@@H]5CC[C@H]4[C@]12C`, the EC50 in data set [1] (setting [3]) was found to be 4.85 µM. For the same molecule, the CC50 with MT4 was greater than 40 µM.
For `CC(=O)O[C@H]1[C@@H](OC(C)=O)[C@@]2(C)[C@@H]3CC[C@H]4C(C)(C)[C@@H](OC(=O)CCCC(=O)O)CC[C@@]45C[C@@]35CC[C@@]23CO[C@@]2(C(C)(C)O)CC[C@](C)(O2)[C@@H]13`, in data set [1], the EC50 result was “Not Active”. In addition, in data set [2], the selectivity ratio was less than 5. Moreover, the CC50 with MT4 was greater than 20 µM.
On the same counts, the results for `CC(=O)O[C@H]1[C@@H]2O[C@@]3(C(C)(C)O)CC[C@](C)(O3)[C@@H]2[C@@]2(CO)CC[C@@]34C[C@@]35CC[C@H](O[C@@H]3OC[C@@H](O)[C@H](O)[C@H]3O)C(C)(C)[C@@H]5CC[C@H]4[C@]12C` are “Not Active”, less than 5 and greater than 40 µM.
For the molecule `CC(=O)O[C@H]1[C@@H](OC(C)=O)[C@@]2(C)[C@@H]3CC[C@H]4C(C)(C)[C@@H](OC(=O)CCC(C)(C)C(=O)O)CC[C@@]45C[C@@]35CC[C@@]23CO[C@@]2(C(C)(C)O)CC[C@](C)(O2)[C@@H]13`, the EC50 in data set [1] (setting [3]) came out at 0.048 µM. The CC50 in the data set on MT4 is greater than 5 µM.
In the case of `CC(C)(O)[C@@H]1CC[C@@](C)([C@H]2[C@@H](O)[C@H](O)[C@@]3(C)[C@@H]4[C@@H](O)C[C@H]5C(C)(C)[C@@H](O[C@@H]6OC[C@@H](O)[C@H](O)[C@H]6O)CC[C@@]56C[C@@]46CC[C@]23C)O1`, the EC50 entry in data set [1] was “Not Active”. Also, in data set [2], the selectivity ratio was less than 5. The CC50 in the data set on MT4 was greater than 40 µM.
On to `CC(=O)O[C@H]1[C@@H](O)[C@@]2(C)[C@@H]3CC[C@H]4C(C)(C)[C@@H](O[C@@H]5OC[C@@H](O)[C@H](O)[C@H]5O)CC[C@@]45C[C@@]35CC[C@@]23CO[C@@]2(C(C)(C)O)CC[C@](C)(O2)[C@@H]13`, for which, in data set [1] (setting [3]), the half-maximal effective concentration (EC50) stood at 4.65 µM. Further, the 50% cytotoxic concentration (CC50) in the data set with MT4 is greater than 40 µM.
Consider `C=C(C)[C@@H]1CC[C@]2(C(=O)O)CC[C@]3(C)[C@H](CC[C@@H]4[C@@]5(C)CC[C@H](OC(=O)CC(C)(C)C(=O)O)C(C)(C)[C@@H]5CC[C@]43C)[C@@H]12` [BEVIRIMAT], for which the EC50 in data set [1] (setting [3]) stood at 0.026 µM. Also, the selectivity ratio in data set [2] amounted to 612. In addition, the 50% cytotoxic concentration (CC50) with MT4 came to 15.9 µM.
Regarding `CC1(C)[C@@H](O)CC[C@]23C[C@]24CC[C@]25CO[C@@]6(C(C)(C)O)CC[C@](C)(O6)[C@H]2[C@@H](O)[C@@H](O)[C@@]5(C)[C@@H]4CC[C@@H]13`, in data set [1] (setting [3]), the EC50 was greater than 40 µM. Also, in data set [2], the selectivity ratio was less than 5. Further, the CC50 with MT4 is greater than 40 µM.
As for `CC(=O)O[C@H]1[C@@H](OC(C)=O)[C@@]2(C)[C@@H]3CC[C@H]4C(C)(C)[C@@H](OC(=O)CC(C)(C)CC(=O)O)CC[C@@]45C[C@@]35CC[C@@]23CO[C@@]2(C(C)(C)O)CC[C@](C)(O2)[C@@H]13`, the EC50 entry in data set [1] was “Not Active”. Further, the selectivity ratio in data set [2] is less than 5. For the same molecule, the CC50 with MT4 was greater than 20 µM.
Turning to `CC(=O)O[C@H]1[C@@H](OC(C)=O)[C@@]2(C)[C@@H]3CC[C@H]4C(C)(C)[C@@H](OC(=O)COCC(=O)O)CC[C@@]45C[C@@]35CC[C@@]23CO[C@@]2(C(C)(C)O)CC[C@](C)(O2)[C@@H]13`, the EC50 in data set [1] (setting [3]) is 0.12 µM. Further, the CC50 with MT4 is greater than 5 µM.
Regarding `CCC(=O)O[C@H]1CC[C@]23C[C@]24CC[C@]25CO[C@@]6(C(C)(C)O)CC[C@](C)(O6)[C@H]2[C@@H](OC(C)=O)[C@@H](OC(C)=O)[C@@]5(C)[C@@H]4CC[C@H]3C1(C)C`, the EC50 result in data set [1] is “Not Active”. For the same molecule, in data set [2], the selectivity ratio was less than 5. For the same molecule, in the data set on MT4, the CC50 was greater than 40 µM.
In the case of `CC(=O)O[C@H]1[C@@H](OC(C)=O)[C@@]2(C)[C@@H]3CC[C@H]4C(C)(C)[C@@H](OC(=O)CCC(=O)O)CC[C@@]45C[C@@]35CC[C@@]23CO[C@@]2(C(C)(C)O)CC[C@](C)(O2)[C@@H]13`, the EC50 in data set [1] (setting [3]) was determined as 7.7 µM. In addition, in the data set on MT4, the CC50 was greater than 40 µM.
In the same order, the values of `CC1(C)[C@@H](O[C@@H]2OC[C@@H](O)[C@H](O)[C@H]2O)CC[C@]23C[C@]24CC[C@]25CO[C@@]6(C(C)(C)O)CC[C@](C)(O6)[C@H]2[C@@H](O)[C@@H](O)[C@@]5(C)[C@@H]4CC[C@@H]13` are 7.62 µM and greater than 40 µM.
For `C[C@@H]1O[C@@H](O[C@H]2[C@H](O[C@H]3CC[C@]45C[C@]46CC[C@]4(C)[C@@H]([C@]7(C)CC[C@@H](C(C)(C)O)O7)[C@@H](O)C[C@@]4(C)[C@@H]6CC[C@H]5C3(C)C)OC[C@@H](O)[C@@H]2O)[C@H](O)[C@H](O[C@@H]2O[C@H](CO)[C@@H](O)[C@H](O)[C@H]2O)[C@H]1O`, the EC50 in data set [1] (setting [3]) is greater than 10 µM. Besides, in data set [2], the selectivity ratio is less than 5. The CC50 with MT4 is greater than 40 µM.
Regarding `CC(=O)O[C@H]1[C@@H](OC(C)=O)[C@@]2(C)[C@@H]3CC[C@H]4C(C)(C)[C@@H](O[C@@H]5OC[C@@H](O)[C@H](O)[C@H]5O)CC[C@@]45C[C@@]35CC[C@@]23CO[C@@](C)(CCC(=O)C(C)(C)O)[C@@H]13`, the EC50 in data set [1] (setting [3]) is greater than 30 µM. Further, the selectivity ratio in data set [2] was less than 5. For the same molecule, the CC50 in the data set with MT4 was greater than 30 µM.
For `CC(=O)O[C@H]1[C@@H](OC(C)=O)[C@@]2(C)[C@@H]3CC[C@H]4C(C)(C)[C@@H](O[C@@H]5OC[C@@H](O)[C@H](O)[C@H]5O)CC[C@@]45C[C@@]35CC[C@@]23CO[C@@]2(C(C)(C)O)CC[C@](C)(O2)[C@@H]13`, in data set [1] (setting [3]), the EC50 was determined as 2.32 µM. Also, in the data set with MT4, the CC50 is greater than 40 µM.
For `CC(=O)O[C@H]1[C@@H]2O[C@@]3(C(C)(C)O[C@H]4O[C@H](CO)[C@@H](O)[C@H](O)[C@H]4O)CC[C@](C)(O3)[C@@H]2[C@@]2(C)CC[C@@]34C[C@@]35CC[C@H](O[C@@H]3OC[C@@H](O)[C@H](O)[C@H]3O)C(C)(C)[C@@H]5CC[C@H]4[C@]12C`, the EC50 in data set [1] (setting [3]) amounted to 3.76 µM. Also, in data set [2], the selectivity ratio came out at 9.4. The CC50 in the data set on MT4 is 35.4 µM.
Consider `CC(=O)O[C@H]1[C@@H](OC(C)=O)[C@@]2(C)[C@@H]3CC[C@H]4C(C)(C)[C@@H](O)CC[C@@]45C[C@@]35CC[C@@]23CO[C@@]2(C(C)(C)O)CC[C@](C)(O2)[C@@H]13`, for which, in data set [1], the EC50 result is listed as “Not Active”. Moreover, the selectivity ratio in data set [2] was less than 5. In addition, in the data set with MT4, the CC50 was greater than 40 µM.
On the same counts, the results for `CC(=O)O[C@H]1[C@@H](OC(C)=O)[C@@]2(C)[C@@H]3CC[C@H]4C(C)(C)[C@@H](OC(=O)CC(C)CC(=O)O)CC[C@@]45C[C@@]35CC[C@@]23CO[C@@]2(C(C)(C)O)CC[C@](C)(O2)[C@@H]13` (mixture of isomers) are “Not Active”, less than 5 and greater than 20 µM.
For `CC(=O)O[C@H]1[C@@H](OC(C)=O)[C@@]2(C)[C@@H]3CC[C@H]4C(C)(C)[C@@H](OC(=O)CC5(CC(=O)O)CCCC5)CC[C@@]45C[C@@]35CC[C@@]23CO[C@@]2(C(C)(C)O)CC[C@](C)(O2)[C@@H]13`, the EC50 in data set [1] (setting [3]) stood at 1.59 µM. Moreover, the CC50 in the data set on MT4 was greater than 20 µM.
For `C[C@@H]1O[C@@H](O[C@H]2[C@H](O[C@H]3CC[C@]45C[C@]46CC[C@]4(C)[C@@H]([C@]7(C)CC[C@@H](C(C)(C)O)O7)[C@@H](O)C[C@@]4(C)[C@@H]6[C@@H](O)C[C@H]5C3(C)C)OC[C@@H](O)[C@@H]2O)[C@H](O)[C@H](O)[C@H]1O`, the concentration for a half-maximal effect (EC50) in data set [1] (setting [3]) was greater than 10 µM. Further, the selectivity ratio in data set [2] is less than 5. Moreover, the CC50 with MT4 was greater than 40 µM.
For `CC(=O)O[C@H]1[C@@H](OC(C)=O)[C@@]2(C)[C@@H]3CC[C@H]4C(C)(C)[C@@H](OC(=O)CC(C)C(=O)O)CC[C@@]45C[C@@]35CC[C@@]23CO[C@@]2(C(C)(C)O)CC[C@](C)(O2)[C@@H]13` (some centres undefined), the EC50 in data set [1] (setting [3]) is 1.11 µM. Further, the CC50 in the data set on MT4 was greater than 20 µM.
As to `Cc1cn([C@H]2C[C@H](N=[N+]=[N-])[C@@H](CO)O2)c(=O)[nH]c1=O` [ZIDOVUDINE], the CC50 in the data set on MT4 was 77.5 µM.
